Reference: ChEMBL document CHEMBL1155348, “Synthesis and antiviral activity of beta-carboline derivatives bearing a substituted carbohydrazide at C-3 against poliovirus and herpes simplex virus (HSV-1)” (Eur J Med Chem, 2009)
Activity calls are given as the source filed them. The calls are words filed in the database; no cut-off is given here.

Assays:
[1] = Cytotoxicity against african green monkey Vero cells after 72 hrs by SRB assay; type: cell-based; conditions: chlorocebus sabaeus
Outline: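 Uninfected Vero cells were exposed to compound for 72 h and viability was measured by SRB assay. CC50 is the concentration giving 50% cytotoxicity.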

Enterovirus C [2] = assay: Antiviral activity against Poliovirus infected in african green monkey Vero cells by SRB assay; type: functional, organism-based
Outline: (§1)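 Screening: Vero monolayers, infected or uninfected, were treated with a range of compound concentrations. Antiviral activity was read by sulforhodamine B (SRB) staining, and EC50 was taken as the concentration giving 50% efficacy.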

Human alphaherpesvirus 1 [3] = assay: Antiviral activity against HSV1 infected in african green monkey Vero cells by SRB assay; type: functional, organism-based; conditions: Human alphaherpesvirus 1, Vero; outline: as §1
[4] = Selectivity index, ratio of CC50 for african green monkey Vero cells to EC50 in Poliovirus; type: toxicity, cell-based; conditions: read-out: Ratio CC50/EC50
Outline: (§2)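 SI was derived from the SRB-based CC50 in Vero cells and the SRB-based EC50 against each virus.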

[5] = Selectivity index, ratio of CC50 for african green monkey Vero cells to EC50 in HSV1; outline: as §2
Enterovirus C [6] = assay: Antiviral activity against Poliovirus infected in 1 hr compound pretreated african green monkey Vero cells assessed as reduction of plaque formation at 0.825 uM measured after 48 to 72 hrs by virus yield inhibition assay; type: functional; set-up: scale not given: the % may be the effect or the level left
Outline: (§3)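 Compound was dissolved in DMSO, diluted in serum-free DMEM and added to PBS-washed Vero monolayers for 1 h at 37 °C in 5% CO2. Unbound compound was removed and cells were washed and then infected for 1 h. Unadsorbed virus was removed, and cells were washed and overlaid with DMEM plus 0.5% carboxymethylcellulose. After 48 or 72 h, cells were fixed with formaldehyde, stained with crystal violet and plaques counted.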

Enterovirus C [7] = assay: Antiviral activity against Poliovirus infected in 1 hr compound pretreated african green monkey Vero cells assessed as reduction of plaque formation at 1.65 uM measured after 48 to 72 hrs by virus yield inhibition assay; type: functional; set-up: scale not given: the % may be the effect or the level left; outline: as §3
Enterovirus C [8] = assay: Antiviral activity against Poliovirus infected in 1 hr compound pretreated african green monkey Vero cells assessed as reduction of plaque formation at 3.3 uM measured after 48 to 72 hrs by virus yield inhibition assay; type: functional; set-up: scale not given: the % may be the effect or the level left; outline: as §3
Enterovirus C [9] = assay: Antiviral activity against Poliovirus infected in 1 hr compound pretreated african green monkey Vero cells assessed as reduction of plaque formation at 6.6 uM measured after 48 to 72 hrs by virus yield inhibition assay; type: functional; set-up: scale not given: the % may be the effect or the level left; outline: as §3
Enterovirus C [10] = assay: Antiviral activity against Poliovirus infected in african green monkey Vero cells assessed as reduction of plaque formation at 0.825 uM treated during viral infection measured after 48 to 72 hrs by virus yield inhibition assay; type: functional; set-up: scale not given: the % may be the effect or the level left
Outline: (§4)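 Compound was diluted from DMSO into serum-free DMEM and added together with virus to PBS-washed Vero monolayers for 1 h at 37 °C in 5% CO2. Unadsorbed virus was removed, and cells were washed with PBS and overlaid with DMEM plus 0.5% carboxymethylcellulose. After 48 or 72 h, cells were fixed with 10% formaldehyde, stained with 0.5% crystal violet and plaques counted.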

Enterovirus C [11] = assay: Antiviral activity against Poliovirus infected in african green monkey Vero cells assessed as reduction of plaque formation at 1.65 uM treated during viral infection measured after 48 to 72 hrs by virus yield inhibition assay; type: functional; set-up: scale not given: the % may be the effect or the level left; outline: as §4
Enterovirus C [12] = assay: Antiviral activity against Poliovirus infected in african green monkey Vero cells assessed as reduction of plaque formation at 3.3 uM treated during viral infection measured after 48 to 72 hrs by virus yield inhibition assay; type: functional; set-up: scale not given: the % may be the effect or the level left; outline: as §4
Enterovirus C [13] = assay: Antiviral activity against Poliovirus infected in african green monkey Vero cells assessed as reduction of plaque formation at 6.6 uM treated during viral infection measured after 48 to 72 hrs by virus yield inhibition assay; type: functional; set-up: scale not given: the % may be the effect or the level left; outline: as §4
Enterovirus C [14] = assay: Antiviral activity against Poliovirus infected in african green monkey Vero cells assessed as reduction of plaque formation at 0.825 uM treated 1 hr after viral infection measured after 48 to 72 hrs by virus yield inhibition assay; type: functional; set-up: scale not given: the % may be the effect or the level left
Outline: (§5)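 PBS-washed Vero monolayers were infected for 1 h. Unadsorbed virus was removed, cells were washed, and compound was then added at various concentrations in DMEM with 0.5% carboxymethylcellulose. After 48 or 72 h at 37 °C, cells were fixed with 10% formaldehyde, stained with 0.5% crystal violet and plaques counted.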

Enterovirus C [15] = assay: Antiviral activity against Poliovirus infected in african green monkey Vero cells assessed as reduction of plaque formation at 1.65 uM treated 1 hr after viral infection measured after 48 to 72 hrs by virus yield inhibition assay; type: functional; set-up: scale not given: the % may be the effect or the level left; outline: as §5
Enterovirus C [16] = assay: Antiviral activity against Poliovirus infected in african green monkey Vero cells assessed as reduction of plaque formation at 3.3 uM treated 1 hr after viral infection measured after 48 to 72 hrs by virus yield inhibition assay; type: functional; set-up: scale not given: the % may be the effect or the level left; outline: as §5
Enterovirus C [17] = assay: Antiviral activity against Poliovirus infected in african green monkey Vero cells assessed as reduction of plaque formation at 6.6 uM treated 1 hr after viral infection measured after 48 to 72 hrs by virus yield inhibition assay; type: functional; set-up: scale not given: the % may be the effect or the level left; outline: as §5
Enterovirus C [18] = assay: Antiviral activity against 1 hr compound pretreated Poliovirus infected in african green monkey Vero cells assessed as reduction of plaque formation at 0.825 uM after 48 to 72 hrs by virus yield inhibition assay; type: functional; set-up: scale not given: the % may be the effect or the level left
Enterovirus C [19] = assay: Antiviral activity against 1 hr compound pretreated Poliovirus infected in african green monkey Vero cells assessed as reduction of plaque formation at 1.65 uM after 48 to 72 hrs by virus yield inhibition assay; type: functional; set-up: scale not given: the % may be the effect or the level left
Enterovirus C [20] = assay: Antiviral activity against 1 hr compound pretreated Poliovirus infected in african green monkey Vero cells assessed as reduction of plaque formation at 3.3 uM after 48 to 72 hrs by virus yield inhibition assay; type: functional; set-up: scale not given: the % may be the effect or the level left
Enterovirus C [21] = assay: Antiviral activity against 1 hr compound pretreated Poliovirus infected in african green monkey Vero cells assessed as reduction of plaque formation at 6.6 uM after 48 to 72 hrs by virus yield inhibition assay; type: functional; set-up: scale not given: the % may be the effect or the level left
Human alphaherpesvirus 1 [22] = assay: Antiviral activity against 1 hr compound pretreated HSV1 infected in african green monkey Vero cells assessed as inhibition of viral replication measured after 48 to 72 hrs; type: functional, organism-based
Outline: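 HSV-1 was mixed with compound for 1 h before being added to Vero cells. The mixture infected the cells for 1 h at 37 °C in 5% CO2. The monolayer was washed with PBS and overlaid with DMEM containing carboxymethylcellulose. After 48 or 72 h at 37 °C, cells were fixed with 10% formaldehyde and stained with 0.5% crystal violet, and plaques were counted.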

Structure (SMILES): O=C(N/N=C/c1ccccc1)c1cc2c([nH]c3ccccc32)c(-c2ccccc2)n1
- CC50 at 72 h [1]: 777 µM
- EC50 (Enterovirus C [2]): 1.95 µM
- EC50 (Human alphaherpesvirus 1 [3]): > 100 µM
- selectivity ratio [4]: 398

Structure (SMILES): COc1ccc(-c2nc(C(=O)N/N=C/c3ccc(N(C)C)cc3)cc3c2[nH]c2ccccc23)cc1
- EC50 (Enterovirus C [2]): > 100 µM
- EC50 (Human alphaherpesvirus 1 [3]): > 100 µM

Structure (SMILES): COc1ccc(-c2nc(C(=O)N/N=C/c3ccccc3)cc3c2[nH]c2ccccc23)cc1
- EC50 (Enterovirus C [2]): > 100 µM
- EC50 (Human alphaherpesvirus 1 [3]): > 100 µM

Structure (SMILES): COc1ccc(/C=N/NC(=O)c2cc3c([nH]c4ccccc43)c(-c3ccc(OC)cc3)n2)cc1
- EC50 (Enterovirus C [2]): > 100 µM
- EC50 (Human alphaherpesvirus 1 [3]): > 100 µM

Structure (SMILES): O=C(N/N=C/c1ccccc1)c1cc2c([nH]c3ccccc32)c(-c2ccc([N+](=O)[O-])cc2)n1
- EC50 (Enterovirus C [2]): > 100 µM
- EC50 (Human alphaherpesvirus 1 [3]): > 100 µM

Structure (SMILES): O=C(N/N=C/c1ccc([N+](=O)[O-])cc1)c1cc2c([nH]c3ccccc32)c(-c2ccc(O)cc2)n1
- CC50 at 72 h [1]: 200 µM
- EC50 (Enterovirus C [2]): > 100 µM
- EC50 (Human alphaherpesvirus 1 [3]): 86.5 µM
- Ratio CC50/EC50 [5]: 2.3

Structure (SMILES): CN(C)c1ccc(/C=N/NC(=O)c2cc3c([nH]c4ccccc43)c(-c3cccc([N+](=O)[O-])c3)n2)cc1
- CC50 at 72 h [1]: 1050 µM
- EC50 (Enterovirus C [2]): > 100 µM
- EC50 (Human alphaherpesvirus 1 [3]): 73.2 µM
- Ratio CC50/EC50 [5]: 14.3

Structure (SMILES): CN(C)c1ccc(/C=N/NC(=O)c2cc3c([nH]c4ccccc43)c(-c3ccc(O)cc3)n2)cc1
- CC50 at 72 h [1]: 900 µM
- EC50 (Enterovirus C [2]): 2.67 µM
- EC50 (Human alphaherpesvirus 1 [3]): > 100 µM
- selectivity ratio [4]: 337
- Activity (Enterovirus C [6]): 0%
- Activity (Enterovirus C [7]): 0%
- Activity (Enterovirus C [8]): 0%
- Activity (Enterovirus C [9]): 0%
- Activity (Enterovirus C [10]): 0%
- Activity (Enterovirus C [11]): 0%
- Activity (Enterovirus C [12]): 0%
- Activity (Enterovirus C [13]): 0%
- Activity (Enterovirus C [14]): 0%
- Activity (Enterovirus C [15]): 32%
- Activity (Enterovirus C [16]): 66.3%
- Activity (Enterovirus C [17]): 88.3%
- Activity (Enterovirus C [18]): 0%
- Activity (Enterovirus C [19]): 0%
- Activity (Enterovirus C [20]): 0%
- Activity (Enterovirus C [21]): 0%

Structure (SMILES): O=C(N/N=C/c1ccccc1)c1cc2c([nH]c3ccccc32)c(-c2ccc(O)cc2)n1
- CC50 at 72 h [1]: 1240 µM
- EC50 (Enterovirus C [2]): 1.03 µM
- EC50 (Human alphaherpesvirus 1 [3]): > 100 µM
- selectivity ratio [4]: 1200

Structure (SMILES): O=C(N/N=C/c1ccc([N+](=O)[O-])cc1)c1cc2c([nH]c3ccccc32)c(-c2ccccc2)n1
- EC50 (Enterovirus C [2]): > 100 µM
- EC50 (Human alphaherpesvirus 1 [3]): > 100 µM

Structure (SMILES): CN(C)c1ccc(/C=N/NC(=O)c2cc3c([nH]c4ccccc43)c(-c3ccc([N+](=O)[O-])cc3)n2)cc1
- EC50 (Enterovirus C [2]): > 100 µM
- EC50 (Human alphaherpesvirus 1 [3]): > 100 µM

Structure (SMILES): COc1ccc(-c2nc(C(=O)N/N=C/c3ccc([N+](=O)[O-])cc3)cc3c2[nH]c2ccccc23)cc1
- EC50 (Enterovirus C [2]): > 100 µM
- EC50 (Human alphaherpesvirus 1 [3]): > 100 µM

Structure (SMILES): CN(C)c1ccc(/C=N/NC(=O)c2cc3c([nH]c4ccccc43)c(-c3ccccc3)n2)cc1
- CC50 at 72 h [1]: 1160 µM
- EC50 (Enterovirus C [2]): 0.87 µM
- EC50 (Human alphaherpesvirus 1 [3]): 1.85 µM
- selectivity ratio [4]: 1340
- Ratio CC50/EC50 [5]: 629.5

Structure (SMILES): COc1ccc(/C=N/NC(=O)c2cc3c([nH]c4ccccc43)c(-c3ccccc3)n2)cc1
- CC50 at 72 h [1]: 1150 µM
- EC50 (Enterovirus C [2]): 0.87 µM
- EC50 (Human alphaherpesvirus 1 [3]): 0.47 µM
- selectivity ratio [4]: 1320
- Ratio CC50/EC50 [5]: 2446.8
- Activity (Human alphaherpesvirus 1 [22]): inactive

Structure (SMILES): O=C(N/N=C/c1ccccc1Cl)c1cc2c([nH]c3ccccc32)c(-c2ccccc2)n1
- EC50 (Enterovirus C [2]): > 100 µM
- EC50 (Human alphaherpesvirus 1 [3]): > 100 µM

Structure (SMILES): COc1ccc(/C=N/NC(=O)c2cc3c([nH]c4ccccc43)c(-c3cccc([N+](=O)[O-])c3)n2)cc1
- EC50 (Enterovirus C [2]): > 100 µM
- EC50 (Human alphaherpesvirus 1 [3]): > 100 µM

Structure (SMILES): O=C(N/N=C/c1ccccc1Cl)c1cc2c([nH]c3ccccc32)c(-c2ccc(O)cc2)n1
- CC50 at 72 h [1]: 29.8 µM
- EC50 (Enterovirus C [2]): > 100 µM
- EC50 (Human alphaherpesvirus 1 [3]): 41.2 µM
- Ratio CC50/EC50 [5]: 0.7

Structure (SMILES): COc1ccc(/C=N/NC(=O)c2cc3c([nH]c4ccccc43)c(-c3ccc(O)cc3)n2)cc1
- CC50 at 72 h [1]: 803 µM
- EC50 (Enterovirus C [2]): > 100 µM
- EC50 (Human alphaherpesvirus 1 [3]): 22.9 µM
- Ratio CC50/EC50 [5]: 35

Structure (SMILES): COc1ccc(/C=N/NC(=O)c2cc3c([nH]c4ccccc43)c(-c3ccc([N+](=O)[O-])cc3)n2)cc1
- EC50 (Enterovirus C [2]): > 100 µM
- EC50 (Human alphaherpesvirus 1 [3]): > 100 µM
